Test [1] concerns the target T1, D(2) dopamine receptor (Homo sapiens, UniProt P14416).
The subject of test [2] is Rattus norvegicus. Description: Ability to produce robust rotation in the lesioned rat after subcutaneous administration. The test is classed as functional. The following applies: sc.
Test [3] concerns the target T2, D(1A) dopamine receptor (Homo sapiens, UniProt P21728). The experiment in a line: Binding affinity against cloned human Dopamine receptor D1 using [125I]-SCH 23982 as radioligand transfected in HEK cells. In kind it is cell-based, HEK293.
Test [4] has as its target T1, D(2) dopamine receptor. Description: Adenylate cyclase assay carried out in LTK cells transfected with human Dopamine receptor D2. The test is classed as cell-based.
For test [5], the target named is T1, D(2) dopamine receptor. Description: Binding affinity against cloned human Dopamine receptor D2 using [3H]spiperone as radioligand transfected in LTK cells.
The target in test [6] is T2, D(1A) dopamine receptor. Description: Adenylate cyclase assay carried out in LTK cells transfected with human Dopamine receptor D1. The test is classed as cell-based.
For test [7], the target named is T1, D(2) dopamine receptor. The experiment in a line: Intrinsic activity relative to dopamine for human Dopamine receptor D2 at 10 uM. The method in brief:
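Adenylate cyclase functional assay in LTK cells transfected with the human D2 receptor. […] Values are mean ± SEM over the stated number of experiments.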

Test [8] deals with T3, 5-hydroxytryptamine receptor 1A (Mus musculus, UniProt Q64264).
T3 sequence (Q64264 whole entry): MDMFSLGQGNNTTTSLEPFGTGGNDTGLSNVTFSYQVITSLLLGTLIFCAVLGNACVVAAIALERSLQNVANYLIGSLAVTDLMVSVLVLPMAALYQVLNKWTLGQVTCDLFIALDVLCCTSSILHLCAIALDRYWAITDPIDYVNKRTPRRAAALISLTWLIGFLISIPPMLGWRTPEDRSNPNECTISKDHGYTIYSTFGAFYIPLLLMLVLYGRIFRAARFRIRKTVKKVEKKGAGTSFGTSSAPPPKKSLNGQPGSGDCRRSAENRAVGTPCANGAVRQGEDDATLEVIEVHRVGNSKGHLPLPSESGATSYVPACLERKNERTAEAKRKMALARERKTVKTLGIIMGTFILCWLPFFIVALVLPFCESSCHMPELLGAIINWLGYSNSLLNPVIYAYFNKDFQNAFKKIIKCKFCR
Description: Binding affinity against serotonergic 5-HT1a receptor.

Test [9] addresses Beta-1 adrenergic receptor (Homo sapiens, UniProt P08588). The experiment in a line: Binding affinity against Beta-1 adrenergic receptor.
Test [10] addresses Beta-2 adrenergic receptor (Homo sapiens, UniProt P07550). Description: Binding affinity against Beta-2 adrenergic receptor.
Test [11] concerns the target T4, 5-hydroxytryptamine receptor 2C (Rattus norvegicus, UniProt P08909).
T4 sequence (P08909 whole entry): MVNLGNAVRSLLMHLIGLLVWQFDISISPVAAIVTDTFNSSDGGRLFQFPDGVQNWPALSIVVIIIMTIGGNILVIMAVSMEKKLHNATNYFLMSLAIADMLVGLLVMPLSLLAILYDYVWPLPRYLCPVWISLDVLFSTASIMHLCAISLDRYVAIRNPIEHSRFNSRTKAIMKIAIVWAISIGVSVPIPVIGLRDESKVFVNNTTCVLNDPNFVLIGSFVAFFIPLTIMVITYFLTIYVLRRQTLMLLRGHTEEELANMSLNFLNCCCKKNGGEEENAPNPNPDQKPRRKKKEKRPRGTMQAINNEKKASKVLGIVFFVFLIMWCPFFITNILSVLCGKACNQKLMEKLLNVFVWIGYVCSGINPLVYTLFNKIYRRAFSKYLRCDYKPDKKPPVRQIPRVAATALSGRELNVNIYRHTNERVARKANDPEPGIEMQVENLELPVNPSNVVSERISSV
The experiment in a line: Binding affinity against serotonergic 5-HT1c receptor.

The target of test [12] is 5-hydroxytryptamine receptor 2A (Bos taurus, UniProt Q75Z89). The experiment in a line: Binding affinity against serotonergic 5-HT2 receptor.
Chain of 5-hydroxytryptamine receptor 2A (Q75Z89 whole entry): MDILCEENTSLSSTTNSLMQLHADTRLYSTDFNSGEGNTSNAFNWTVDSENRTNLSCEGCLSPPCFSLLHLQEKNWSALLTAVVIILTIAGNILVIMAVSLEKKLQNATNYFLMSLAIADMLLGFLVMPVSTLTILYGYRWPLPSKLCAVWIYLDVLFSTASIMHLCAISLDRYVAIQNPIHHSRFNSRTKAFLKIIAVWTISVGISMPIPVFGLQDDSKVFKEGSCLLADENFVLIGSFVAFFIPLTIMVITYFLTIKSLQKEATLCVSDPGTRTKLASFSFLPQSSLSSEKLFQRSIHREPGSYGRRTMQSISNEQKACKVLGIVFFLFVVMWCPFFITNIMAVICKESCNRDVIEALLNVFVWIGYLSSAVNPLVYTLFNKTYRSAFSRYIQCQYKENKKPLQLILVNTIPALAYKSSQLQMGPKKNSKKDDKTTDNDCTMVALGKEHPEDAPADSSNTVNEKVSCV

This note sets out measurements from ChEMBL document CHEMBL1128531 (J Med Chem, 1995).

Active and inactive are the calls of the source. The rule behind the calls is not given here.

T1 sequence (P14416 whole entry): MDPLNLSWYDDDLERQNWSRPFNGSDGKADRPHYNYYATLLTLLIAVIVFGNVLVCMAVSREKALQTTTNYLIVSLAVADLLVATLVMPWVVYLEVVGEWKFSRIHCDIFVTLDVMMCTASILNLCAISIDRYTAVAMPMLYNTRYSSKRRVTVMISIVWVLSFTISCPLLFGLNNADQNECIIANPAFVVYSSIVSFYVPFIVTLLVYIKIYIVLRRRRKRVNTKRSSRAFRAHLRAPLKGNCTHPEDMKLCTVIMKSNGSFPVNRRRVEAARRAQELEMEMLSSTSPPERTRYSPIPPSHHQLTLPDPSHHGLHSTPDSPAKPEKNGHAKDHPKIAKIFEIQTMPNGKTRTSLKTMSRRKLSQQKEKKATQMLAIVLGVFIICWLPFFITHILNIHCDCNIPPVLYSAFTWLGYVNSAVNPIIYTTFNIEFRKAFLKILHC
T2 sequence (P21728 whole entry): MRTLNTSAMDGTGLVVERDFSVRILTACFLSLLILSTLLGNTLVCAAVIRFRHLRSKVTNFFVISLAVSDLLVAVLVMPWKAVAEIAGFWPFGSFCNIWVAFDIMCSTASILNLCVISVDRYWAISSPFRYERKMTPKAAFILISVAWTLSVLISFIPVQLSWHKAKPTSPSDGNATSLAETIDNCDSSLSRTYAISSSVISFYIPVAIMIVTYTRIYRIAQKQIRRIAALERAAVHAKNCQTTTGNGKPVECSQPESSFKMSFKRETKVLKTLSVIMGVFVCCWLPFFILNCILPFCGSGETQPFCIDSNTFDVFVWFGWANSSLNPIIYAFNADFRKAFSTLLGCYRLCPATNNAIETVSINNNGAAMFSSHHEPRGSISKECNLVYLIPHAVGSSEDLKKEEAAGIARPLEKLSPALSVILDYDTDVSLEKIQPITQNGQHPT
Chain of Beta-2 adrenergic receptor (P07550 whole entry): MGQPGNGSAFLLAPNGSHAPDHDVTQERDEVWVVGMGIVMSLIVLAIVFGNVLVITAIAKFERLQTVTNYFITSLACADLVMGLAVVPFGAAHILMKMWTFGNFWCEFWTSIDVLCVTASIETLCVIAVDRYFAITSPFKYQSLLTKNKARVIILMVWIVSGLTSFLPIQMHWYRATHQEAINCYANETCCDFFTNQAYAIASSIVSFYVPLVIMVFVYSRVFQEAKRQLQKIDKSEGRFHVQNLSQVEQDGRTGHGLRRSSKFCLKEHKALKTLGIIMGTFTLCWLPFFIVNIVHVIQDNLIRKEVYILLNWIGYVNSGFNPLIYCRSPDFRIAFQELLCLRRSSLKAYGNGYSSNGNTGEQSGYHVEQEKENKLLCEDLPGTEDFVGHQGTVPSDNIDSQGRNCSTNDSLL
Chain of Beta-1 adrenergic receptor (P08588 whole entry): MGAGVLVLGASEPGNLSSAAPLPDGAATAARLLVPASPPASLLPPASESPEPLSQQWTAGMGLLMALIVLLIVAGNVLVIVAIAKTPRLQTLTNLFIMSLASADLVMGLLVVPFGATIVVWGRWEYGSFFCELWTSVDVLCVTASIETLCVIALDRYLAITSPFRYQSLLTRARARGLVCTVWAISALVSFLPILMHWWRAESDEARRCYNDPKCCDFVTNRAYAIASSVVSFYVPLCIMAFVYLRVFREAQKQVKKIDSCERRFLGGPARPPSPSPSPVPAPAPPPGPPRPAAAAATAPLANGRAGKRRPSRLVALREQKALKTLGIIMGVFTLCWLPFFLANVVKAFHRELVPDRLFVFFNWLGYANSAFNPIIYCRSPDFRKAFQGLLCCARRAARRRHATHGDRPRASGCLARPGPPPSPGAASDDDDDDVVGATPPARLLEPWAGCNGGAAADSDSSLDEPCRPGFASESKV

On to `Oc1cc2c(cc1O)[C@@H](c1ccccc1)CNCC2` [(R)-SKF-38393], for which, in test [1], the IA result is “inactive”. Besides, the 50% effect level in [2] (ED50) was put at a dose of 0.02 µmol/kg.
As to `CCCc1cc2c(s1)CN[C@@H]1CCc3cc(O)c(O)cc3[C@@H]21` [A-86929], the Ki in [3] was 49 nM; in test [5], 710 nM. In addition, the EC50 in test [4] is 3900 nM; in test [6], 9 nM.
Turning to `CCCc1cc2c(s1)CN[C@H]1CCc3cc(O)c(O)cc3[C@H]21`, the Ki turned out to be 3050 nM in test [3] and 4020 nM in test [5]. For the same molecule, the EC50 in test [4] was greater than 10000 nM; in [6], 1700 nM. In addition, the IA in test [7] was 3%.
`Oc1cc2c(cc1O)[C@H]1c3ccccc3CN[C@@H]1CC2` [DIHYDREXIDINE]: the ED50 in test [2] was determined as 0.04 µmol/kg. Moreover, the Ki in test [8] was greater than 3000 nM; in test [9], 1500 nM; in [10] it was 1200 nM; in [11] it was 2400 nM; in test [12], greater than 3000 nM.
For `NC[C@@H]1O[C@H](C23CC4CC(CC(C4)C2)C3)Cc2c1ccc(O)c2O`, the EC50 in test [4] was greater than 4000 nM. The same molecule gave a Ki in [5] of 1550 nM. The molecule also had an IA in test [7] of 18%.

For orientation: ED50 means the dose at which the effect has come halfway, by size or by number of responders. Read a low ED50 as an effect at a small dose. What is called Ki is the equilibrium dissociation constant of an inhibitor or competing ligand from its target. Low values mean higher affinity, high ones lower affinity. By EC50 is commonly meant the concentration needed to bring the measured effect to its halfway point. Low values mean greater potency, high ones weaker potency.
